Source: ChEMBL document CHEMBL3875221, “New N- and O-arylpiperazinylalkyl pyrimidines and 2-methylquinazolines derivatives as 5-HT7 and 5-HT1A receptor ligands: Synthesis, structure-activity relationships, and molecular modeling studies” (Bioorg Med Chem, 2017)
pKi: −log10 of the molar value.

What was measured:
[1] = molecular target: T1, 5-hydroxytryptamine receptor 7 (Homo sapiens, UniProt P34969); assay: Displacement of [3H]-5-HT from recombinant human 5-HT7A receptor expressed in CHOK1 cell membranes after 40 mins by liquid scintillation counting method; design: species or system CHO-K1
T1 sequence (P34969 whole entry): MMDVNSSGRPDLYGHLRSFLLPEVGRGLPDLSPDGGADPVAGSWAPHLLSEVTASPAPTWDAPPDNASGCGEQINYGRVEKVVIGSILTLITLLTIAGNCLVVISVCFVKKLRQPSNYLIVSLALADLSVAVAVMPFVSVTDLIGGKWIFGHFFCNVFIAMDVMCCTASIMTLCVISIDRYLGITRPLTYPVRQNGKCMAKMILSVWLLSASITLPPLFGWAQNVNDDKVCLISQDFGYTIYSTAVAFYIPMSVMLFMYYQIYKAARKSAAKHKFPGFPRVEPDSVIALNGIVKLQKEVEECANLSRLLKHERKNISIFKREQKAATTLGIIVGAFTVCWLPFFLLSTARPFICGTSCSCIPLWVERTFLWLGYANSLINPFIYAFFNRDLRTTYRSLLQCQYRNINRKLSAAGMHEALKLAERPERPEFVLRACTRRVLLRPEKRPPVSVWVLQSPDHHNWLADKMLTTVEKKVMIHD
Procedure, shortened: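 Membranes (15 µg protein/sample) in 50 mM Tris-HCl pH 7.4 with 4 mM MgCl2, incubated 40 min at 27 °C with [3H]-5-HT (5 nM final). Nonspecific binding with 10 µM serotonin. Stopped by vacuum filtration on PEI-soaked GF/C filters, ice-cold Tris washes.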

[2] = molecular target: T2, 5-hydroxytryptamine receptor 1A (Homo sapiens, UniProt P08908); assay: Displacement of [3H]-8-OH-DPAT from recombinant human 5-HT1A receptor expressed in CHOK1 cell membranes after 1 hr by liquid scintillation counting method; design: species or system CHO-K1
T2 sequence (P08908 whole entry): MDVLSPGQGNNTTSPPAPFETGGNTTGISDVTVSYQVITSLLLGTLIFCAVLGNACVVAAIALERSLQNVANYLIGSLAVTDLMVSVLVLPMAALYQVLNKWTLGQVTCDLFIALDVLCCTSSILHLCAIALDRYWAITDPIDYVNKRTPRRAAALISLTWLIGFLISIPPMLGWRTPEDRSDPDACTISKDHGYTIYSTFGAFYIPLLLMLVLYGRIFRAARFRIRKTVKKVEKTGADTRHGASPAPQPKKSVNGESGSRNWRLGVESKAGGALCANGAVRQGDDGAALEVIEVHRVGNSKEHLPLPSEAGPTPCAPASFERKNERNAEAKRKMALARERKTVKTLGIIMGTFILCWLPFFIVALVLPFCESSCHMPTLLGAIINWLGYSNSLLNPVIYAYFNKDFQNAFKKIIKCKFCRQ

[3] = molecular target: T1, 5-hydroxytryptamine receptor 7; assay: Antagonist activity at recombinant human 5-HT7 receptor expressed in HEK293 cells assessed as inhibition of 5-CT-induced increase in cAMP level at 10^-6M after 30 mins by TR-FRET assay relative to control; type: functional, cell-based
Procedure, shortened: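 Stably transfected HEK293 cells in stimulation buffer (HBSS, 5 mM HEPES, 0.5 mM IBMX, 0.1% BSA) exposed to 10 nM 5-CT with test ligand for 30 min at room temperature. Lysis with Eu-cAMP/ULight-anti-cAMP, 1 h, then TR-FRET readout of cAMP.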

[4] = molecular target: T3, 5-hydroxytryptamine receptor 1A (Homo sapiens) (UniProt P08908); assay: Antagonist activity at recombinant human 5-HT1A receptor expressed in HEK293 cells assessed as inhibition of 8-OH-DPAT-induced decrease in cAMP level at 10^-6M after 30 mins in presence of forskolin by TR-FRET assay relative to control; type: functional, cell-based
T3 sequence (whole entry): T2 sequence (P08908 whole entry)
Procedure, shortened: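 Stable HEK293 cells grown in DMEM with 10% dialysed FBS and G418, resuspended in HBSS/HEPES buffer with 0.5 mM IBMX and 0.1% BSA. Stimulated with 1 µM forskolin plus 1 µM (R)-(+)-8-OH-DPAT alongside test ligand, 30 min at room temperature. cAMP by LANCE Ultra TR-FRET after lysis, 1 h.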

Row | SMILES | pKi [1] | pKi [2] | inhibition [3] [%] | inhibition [4] [%]
1 | CCOc1ccccc1N1CCN(CCCCCOc2cc(-c3ccccc3)ncn2)CC1 | 7.63 | 8.16 | 5.5 | 6
2 | c1ccc(CN2CCN(CCCCCOc3cc(-c4ccccc4)ncn3)CC2)cc1 | 6.00 | 5.99 |  | 
3 | Clc1ccc(N2CCN(CCCCCOc3cc(-c4ccccc4)ncn3)CC2)cc1 | 5.86 | 7.04 |  | 
4 | CCOc1ccccc1N1CCN(CCCCCn2c(C)nc3ccccc3c2=O)CC1 | 8.07 | 8.52 | 19.5 | 18
5 | Cc1nc(OCCCCCN2CCN(c3ccccc3)CC2)c2ccccc2n1 | 6.56 | 7.61 |  | 
6 | O=c1cc(-c2ccccc2)ncn1CCCCCN1CCN(Cc2ccccc2)CC1 | 5.88 | 6.11 |  | 
7 | Cc1nc2ccccc2c(=O)n1CCCCCN1CCN(c2ccc(Cl)cc2)CC1 | 6.49 | 7.00 |  | 
8 | CCOc1ccccc1N1CCN(CCCCCn2cnc(-c3ccccc3)cc2=O)CC1 | 7.35 | 7.59 |  | 
9 | Clc1cccc(N2CCN(CCCCCOc3cc(-c4ccccc4)ncn3)CC2)c1 | 7.35 | 7.76 |  | 
10 | O=c1cc(-c2ccccc2)ncn1CCCCCN1CCN(c2cccc(Cl)c2)CC1 | 7.02 | 7.75 |  | 
11 | CC1CCN(CC[C@H]2CCCN2S(=O)(=O)c2cccc(O)c2)CC1 |  |  | 97 | 
12 | O=c1cc(-c2ccccc2)ncn1CCCCCN1CCN(c2ccccc2)CC1 | 6.21 | 6.95 |  | 
13 | Cc1nc2ccccc2c(=O)n1CCCCCN1CCN(c2ccccc2)CC1 | 7.27 | 7.73 |  | 
14 | Cc1nc2ccccc2c(=O)n1CCCCCN1CCN(c2cccc(Cl)c2)CC1 | 7.45 | 8.09 |  | 
15 | O=c1cc(-c2ccccc2)ncn1CCCCCN1CCN(c2ccc(Cl)cc2)CC1 | 5.88 | 6.78 |  | 
16 | Cc1nc(OCCCCCN2CCN(c3ccc(Cl)cc3)CC2)c2ccccc2n1 | 6.74 | 7.28 |  | 
17 | c1ccc(-c2cc(OCCCCCN3CCN(c4ccccc4)CC3)ncn2)cc1 | 6.84 | 7.47 |  | 
